Active and inactive are the calls of the source. The calls are words filed in the database; no cut-off is given here.
Legend:
Rattus norvegicus [1] = experiment: Antiinflammatory activity in collagen-induced arthritis Lewis rat model assessed as inhibition of paw edema at 2 to 30 mg/kg, po BID for 28 days measured on […] by Plethysmometer; assay type: functional, organism-based
How it was run: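 Female Lewis SPF rats, 6 weeks old (n = 8/group), were immunized at the tail base with 900 μg bovine type II collagen in Freund's complete adjuvant (4 mg/mL M. tuberculosis) on day 0. A 450 μg boost followed on day 7. Compound in 5% aqueous gum arabic was gavaged b.i.d. for 28 days from day 0, against vehicle; methotrexate 3×/week served as positive control. Hind-limb volume was read by plethysmometer on days 0, 12, 14, 21 and 28, as % increase over day 0.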

Rattus norvegicus [2] = experiment: Drug uptake in collagen-induced Lewis rat tarasal joints at 2 to 30 mg/kg, po measured 5 hrs after last dosing; assay type: functional, organism-based
How it was run: (§1)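 In the rat collagen-induced arthritis study (oral b.i.d. dosing for 28 days), compound concentration was measured in plasma, tarsal homogenates and thigh-bone marrow. Samples were taken 5 h after the last dose on day 28.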

[3] = Cmax in rat at 100 mg/kg, po; assay type: ADME, organism-based; design: dose 100 mg/kg, route oral; conditions: in vivo
[4] = AUC (0 to 24 hrs) in rat at 5 mg/kg, iv; assay type: ADME, organism-based; design: time < 24 hr, dose 5 mg/kg, route intravenous; conditions: plasma
[5] = AUC (0 to 24 hrs) in rat at 5 mg/kg, po; assay type: ADME, organism-based; design: time < 24 hr, dose 5 mg/kg, route oral; conditions: plasma
Mus musculus [6] = experiment: Toxicity in ICR mouse assessed as increase in ALT level at 300 mg/kg, po QD for 14 days; assay type: organism-based; design: dose 300 mg/kg, route oral; conditions: in vivo, 336 h
How it was run: (§2)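 Repeated-dose study in 6-week-old male ICR mice. Vehicle or 30, 100 or 300 mg/kg was given orally once daily for 14 days. Survival, behavior, body weight and liver enzymes (AST, ALT) were monitored.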

Mus musculus [7] = experiment: Toxicity in ICR mouse at 30 mg/kg, po QD for 14 days; assay type: organism-based; design: dose 30 mg/kg, route oral; conditions: in vivo, 336 h; how it was run: as §2
Mus musculus [8] = experiment: Toxicity in ICR mouse assessed as increase in feeding behavior at 1000 mg/kg, po administered as single dose; assay type: organism-based; design: dose 1000 mg/kg, route oral; conditions: in vivo
Mus musculus [9] = species on record: Mus musculus; experiment: Antiinflammatory activity in Freund's adjuvant-induced C57BL/6 mouse assessed as decrease in inflammatory cell infiltrates in spinal cord; assay type: functional, organism-based
How it was run: (§3)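 C57BL/6 mice were immunized s.c. with a MOG33-55 peptide emulsion and given pertussis vaccine (350 ng i.v.) right away and again 48 h later. From day 0, compound in 3% aqueous Tween 80 (4 mg/mL) or water was dosed orally b.i.d. Tissue cellular infiltrate was scored 0–5, from few small perivascular/meningeal infiltrates up to very large extensive infiltrate.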

[10] = Aqueous solubility of the compound at pH 1.2; assay type: physicochemical
Rattus norvegicus [11] = experiment: Antiinflammatory activity in complete Freund's adjuvant-induced Lewis rat arthritis model assessed as inhibition of paw edema at 30 mg/kg, po BID; assay type: functional, organism-based; design: dose 30 mg/kg
How it was run: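 Female Lewis SPF rats, 6 weeks old (n = 8/group), received an intradermal right hind footpad injection of 100 μL PBS-emulsified Freund's complete adjuvant (10 mg/mL M. butyricum). From day 10, compound in 5% gum arabic or vehicle was gavaged b.i.d. for a further 18 days; methotrexate 3×/week was the positive control. Left hind-limb volume was read by plethysmometer on days 0, 8, 15, 21 and 28, as % increase over day 0.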

Mus musculus [12] = experiment: Toxicity in ICR mouse assessed as occurrence of hypoactivity at 500 mg/kg, po administered as single dose; assay type: organism-based; design: dose 500 mg/kg, route oral; conditions: in vivo
Mus musculus [13] = experiment: Toxicity in ICR mouse at 100 mg/kg, po administered as single dose; assay type: organism-based; design: dose 100 mg/kg, route oral; conditions: in vivo
Mus musculus [14] = species on record: Mus musculus; experiment: Antiinflammatory activity in Freund's adjuvant-induced C57BL/6 mouse assessed as decrease in inflammatory cell infiltrates in cerebellum; assay type: functional, organism-based; how it was run: as §3
CYP2C19 [15] = target: T1, CYP2C19 (Homo sapiens, UniProt P33261); experiment: Inhibition of CYP2C19 at 1 uM; assay type: ADME
T1 sequence (P33261 whole entry): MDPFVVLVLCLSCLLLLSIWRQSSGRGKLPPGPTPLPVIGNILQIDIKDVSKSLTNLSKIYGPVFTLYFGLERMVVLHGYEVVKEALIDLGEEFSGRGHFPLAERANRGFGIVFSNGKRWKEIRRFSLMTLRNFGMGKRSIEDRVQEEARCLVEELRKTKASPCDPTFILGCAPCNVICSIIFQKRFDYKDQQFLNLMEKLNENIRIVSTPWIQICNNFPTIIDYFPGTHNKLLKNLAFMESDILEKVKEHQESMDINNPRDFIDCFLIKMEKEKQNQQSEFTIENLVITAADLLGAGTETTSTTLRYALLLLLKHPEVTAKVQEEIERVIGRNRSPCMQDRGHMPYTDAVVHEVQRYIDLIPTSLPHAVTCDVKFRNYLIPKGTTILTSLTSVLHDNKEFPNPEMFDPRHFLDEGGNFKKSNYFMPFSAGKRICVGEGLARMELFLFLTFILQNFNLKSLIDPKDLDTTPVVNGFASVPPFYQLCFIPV

Mus musculus [16] = experiment: Toxicity in ICR mouse at 100 mg/kg, po QD for 14 days; assay type: organism-based; design: dose 100 mg/kg, route oral; conditions: in vivo, 336 h; how it was run: as §2
Mus musculus [17] = experiment: Antiinflammatory activity in complete Freund's adjuvant-induced C57BL/6 mouse assessed as delay in autoimmune encephalomyelitis disease progression at 30 mg/kg, po BID; assay type: functional
How it was run: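 MOG33-55 peptide emulsion given subcutaneously to C57BL/6 mice, with intravenous pertussis vaccine (350 ng) right after and again 48 h later. Compound dissolved at 4 mg/mL in 3% aqueous Tween 80 (stored at 4 C), or water as vehicle, given orally b.i.d. from the day of immunization (day 0). Mice monitored daily for disease onset and clinical score (0–5 scale).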

Mus musculus [18] = experiment: Toxicity in ICR mouse assessed as increase in AST level at 300 mg/kg, po QD for 14 days; assay type: organism-based; design: dose 300 mg/kg, route oral; conditions: in vivo, 336 h; how it was run: as §2
CYP2C9 [19] = target: T2, CYP2C9 (Homo sapiens, UniProt P11712); experiment: Inhibition of CYP2C9 at 100 uM; assay type: ADME
T2 sequence (P11712 whole entry): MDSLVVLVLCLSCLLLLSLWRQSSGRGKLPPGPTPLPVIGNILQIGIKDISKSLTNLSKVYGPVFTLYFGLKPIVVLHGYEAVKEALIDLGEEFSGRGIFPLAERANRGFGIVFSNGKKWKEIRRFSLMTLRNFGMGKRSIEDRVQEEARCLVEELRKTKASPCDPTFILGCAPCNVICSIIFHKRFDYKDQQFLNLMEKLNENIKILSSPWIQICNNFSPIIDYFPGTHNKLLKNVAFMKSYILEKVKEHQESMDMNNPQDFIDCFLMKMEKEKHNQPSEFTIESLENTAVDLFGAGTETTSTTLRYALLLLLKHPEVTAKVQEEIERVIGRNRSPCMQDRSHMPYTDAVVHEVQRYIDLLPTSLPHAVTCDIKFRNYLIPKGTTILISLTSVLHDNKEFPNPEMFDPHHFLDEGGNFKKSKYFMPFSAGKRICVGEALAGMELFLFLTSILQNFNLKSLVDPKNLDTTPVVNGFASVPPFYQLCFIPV

CYP2C9 [20] = target: T2, CYP2C9; experiment: Inhibition of CYP2C9 at 1 uM; assay type: ADME
[21] = AUC (0 to 24 hrs) in rat at 100 mg/kg, po; assay type: ADME, organism-based; design: time < 24 hr, dose 100 mg/kg, route oral; conditions: plasma
[22] = Tmax in rat at 5 mg/kg, po; assay type: ADME, organism-based; design: dose 5 mg/kg, route oral; conditions: in vivo
How it was run: (§4)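 Rats, not fasted, received a single intravenous or oral dose.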

Rattus norvegicus [23] = experiment: Inhibition of bone resorption in joints of collagen-induced arthritis Lewis rat model at 30 mg/kg, po BID for 28 days; assay type: functional, organism-based; design: dose 30 mg/kg
How it was run: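 Female Lewis SPF rats, 6 weeks old (n = 8/group). CIA was induced on day 0 by intradermal injection at the tail base of 900 μg bovine type II collagen in Freund's complete adjuvant, with a 450 μg boost on day 7. Compound in 5% gum arabic was given by gavage b.i.d. for 28 days from day 0. Hind-paw radiographs were taken on day 29 and scored blind from 0 to 4, averaging both legs. Two-tailed t test.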

[24] = AUC (0 to 24 hrs) in rat at 30 mg/kg, po; assay type: ADME, organism-based; design: time < 24 hr, dose 30 mg/kg, route oral; conditions: plasma
[25] = Tmax in rat at 100 mg/kg, po; assay type: ADME, organism-based; design: dose 100 mg/kg, route oral; conditions: in vivo; how it was run: as §4
CYP2C19 [26] = target: T1, CYP2C19; experiment: Inhibition of CYP2C19 at 100 uM; assay type: ADME
Rattus norvegicus [27] = experiment: Drug uptake in collagen-induced Lewis rat bone marrow at 2 to 30 mg/kg, po measured 5 hrs post last dose; assay type: functional, organism-based; how it was run: as §1
[28] = Half life in rat at 5 mg/kg, iv; assay type: ADME, organism-based; design: dose 5 mg/kg, route intravenous; conditions: in vivo
Mus musculus [29] = species on record: Mus musculus; experiment: Antiinflammatory activity in Freund's adjuvant-induced C57BL/6 mouse assessed as decrease in inflammatory cell infiltrates in brain; assay type: functional, organism-based; how it was run: as §3
CYP3A4 = CYP3A4 (Homo sapiens, UniProt P08684); experiment: Inhibition of CYP3A4 at 100 uM; assay type: ADME
CYP3A4, sequence (P08684 whole entry): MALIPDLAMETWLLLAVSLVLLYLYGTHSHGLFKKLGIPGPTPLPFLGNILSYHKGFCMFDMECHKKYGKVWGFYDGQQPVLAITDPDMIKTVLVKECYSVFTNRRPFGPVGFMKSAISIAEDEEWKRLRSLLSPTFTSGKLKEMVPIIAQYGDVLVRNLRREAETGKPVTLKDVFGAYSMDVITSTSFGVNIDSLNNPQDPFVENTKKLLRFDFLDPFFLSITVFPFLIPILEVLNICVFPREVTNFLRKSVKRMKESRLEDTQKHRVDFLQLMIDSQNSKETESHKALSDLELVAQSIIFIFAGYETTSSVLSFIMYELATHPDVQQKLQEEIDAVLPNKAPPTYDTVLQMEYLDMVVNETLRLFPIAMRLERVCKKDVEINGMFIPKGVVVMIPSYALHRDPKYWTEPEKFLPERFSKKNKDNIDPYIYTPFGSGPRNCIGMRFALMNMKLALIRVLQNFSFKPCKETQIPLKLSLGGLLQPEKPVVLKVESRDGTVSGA

[30] = Tmax in rat at 30 mg/kg, po; assay type: ADME, organism-based; design: dose 30 mg/kg, route oral; conditions: in vivo; how it was run: as §4
[31] = Clearance in rat at 5 mg/kg, iv; assay type: ADME, organism-based; design: dose 5 mg/kg, route intravenous; conditions: in vivo
Mus musculus [32] = experiment: Toxicity in ICR mouse assessed as vacuolar degeneration in kidney at 300 mg/kg, po QD for 14 days; assay type: organism-based; design: dose 300 mg/kg, route oral; conditions: in vivo, 336 h

Cc1nn(C)c2nc(N(C)CCN(C)C)c(C(=O)NC(=O)Nc3cccc(OC(C)C)c3)cc12.Cl
Activity (Rattus norvegicus [1]): Dose-dependent effect
Drug uptake (Rattus norvegicus [2]): Active
Cmax [3]: 927 ng/mL
AUC(0-t) at 24 h [4]: 2690 ng·h/mL
AUC(0-t) at 24 h [5]: 1620 ng·h/mL
Activity (Mus musculus [6]): Toxic
Activity (Mus musculus [7]): Non-toxic
Activity (Mus musculus [8]): Toxic
Activity (Mus musculus [9]): Active
solubility [10]: 31.3 µg/mL
Activity (Rattus norvegicus [11]): Active
Activity (Mus musculus [12]): Toxic
Activity (Mus musculus [13]): Non-toxic
Activity (Mus musculus [14]): Active
inhibition at 1 µM (CYP2C19 [15]): -8%
Activity (Mus musculus [16]): Non-toxic
Activity (Mus musculus [17]): 32.7 days
Activity (Mus musculus [18]): Toxic
inhibition at 100 µM (CYP2C9 [19]): 36%
inhibition at 1 µM (CYP2C9 [20]): 11%
AUC(0-t) at 24 h [21]: 15100 ng·h/mL
Tmax [22]: 5 h
Activity (Rattus norvegicus [23]): Active
AUC(0-t) at 24 h [24]: 5570 ng·h/mL
Tmax [25]: 3 h
inhibition at 100 µM (CYP2C19 [26]): 34%
Drug uptake (Rattus norvegicus [27]): Active
half-life [28]: 10 h
Activity (Mus musculus [29]): Active
inhibition at 100 µM (CYP3A4): 49%
Tmax [30]: 3 h
clearance [31]: 31.7 mL/min/kg
Activity (Mus musculus [32]): Toxic

From ChEMBL document CHEMBL1687928, “Discovery, optimization, and pharmacological characterization of novel heteroaroylphenylureas antagonists of C-C chemokine ligand 2 function” (J Med Chem, 2011)
